# Measured values pooled from the literature.
# Compare with care: the assays were run in different laboratories.
# Medium: plasma
# Route: intravenous
Structure (SMILES),host,dose,notes,Vd
CCNC(=O)c1nc(-c2ccc3[nH]c(-c4nc(C)no4)cc3c2)c(C)[nH]1,Sprague-Dawley rat,1 mg/kg,,1.3 L/kg
Oc1cc(O)cc(-c2cc3ccc(O)cc3o2)c1,male rat,5 mg/kg,,0.393 L/kg
COc1ccc2c(Cc3ccccc3F)c3n(c(=O)c2c1OC)CCc1cc2c(cc1-3)OCO2,rat,5 mg/kg,,0.32 L/kg
C#Cc1cnc2nc(O)n(C(CC)CC)c2n1,Sprague-Dawley rat,1 mg/kg,,0.8 L/kg
O=C(c1cc(Cc2n[nH]c(=O)c3ccccc23)ccc1F)N1CCN(C(=O)C2CC2)CC1,female Sprague-Dawley rat,,,0.201 L
CN1CCC(c2ccccc2CC(C)(C)Nc2nc(N3CCOCC3)nc(-n3c(C(F)F)nc4ccccc43)n2)CC1,rat,5 mg/kg,single dose,23.7 L/kg
CCCC[C@@H]1NC(=O)[C@H](Cc2ccc(O)cc2)NC(=O)[C@@H]2CCCN2C(=O)[C@H](CC(=O)O)NC(=O)[C@H](C)NC(=O)[C@H](Cc2ccccc2)NC(=O)[C@@H]2CSCCC(=O)N3CN(CN(C3)C(=O)CCSC[C@@H](C(=O)N[C@@H](C)C(N)=O)NC1=O)C(=O)CCSC[C@H](NC(C)=O)C(=O)N[C@@H](CC(C)(C)C)C(=O)N1CCC[C@H]1C(=O)N[C@@H](CCC(=O)O)C(=O)N[C@H](CCCCNC(=O)CCc1cn(CCOCCOCCOCCOCCOCCC(=O)N[C@H]3CSCCC(=O)N4CN5CN(C4)C(=O)CCSC[C@H](NC(=O)[C@@H](CC(=O)O)NC(=O)[C@H](Cc4cccc6ccccc46)NC(=O)[C@@H]4CCCN4C3=O)C(=O)N[C@@H](CCSC)C(=O)N[C@@H](CCCCNC(=N)N)C(=O)N[C@@H](CC(=O)O)C(=O)N[C@@H](Cc3c[nH]c4ccccc34)C(=O)N[C@@H](CO)C(=O)N[C@@H]([C@@H](C)O)C(=O)N3CCC[C@H]3C(=O)N3C[C@H](O)C[C@H]3C(=O)N[C@@H](Cc3c[nH]c4ccccc34)C(=O)N[C@H](C(N)=O)CSCCC5=O)nn1)C(=O)N1CCC[C@H]1C(=O)N[C@@H](Cc1ccc(O)cc1)C(=O)N2,rat,2 mg/kg,,1 L/kg
C[C@]12CC[C@H](n3ccnc3)CC1=CC[C@@H]1[C@@H]2CC[C@]2(C)C(n3cnc4ccccc43)=CC[C@@H]12,Sprague-Dawley rat,1 mg/kg,,~6 L/kg
CCCC[C@@H]1NC(=O)[C@H](Cc2ccc(O)cc2)NC(=O)[C@@H]2CCCN2C(=O)[C@H](CC(=O)O)NC(=O)[C@H](C)NC(=O)[C@H](Cc2ccccc2)NC(=O)[C@@H]2CSCCC(=O)N3CN(CN(C3)C(=O)CCSC[C@@H](C(=O)N[C@@H](C)C(N)=O)NC1=O)C(=O)CCSC[C@H](NC(C)=O)C(=O)N[C@@H](CC(C)(C)C)C(=O)N1CCC[C@H]1C(=O)N[C@@H](CCC(=O)O)C(=O)N[C@H](CCCCNC(=O)CCc1cn(CCOCCOCCOCCOCCOCCOCCOCCOCCOCCOCCNC(=O)CCOCCN(CCOCCC(=O)NCCOCCOCCOCCOCCOCCOCCOCCOCCOCCOCCn3cc(CCC(=O)NCCCC[C@H]4NC(=O)[C@H](CCC(=O)O)NC(=O)[C@@H]5CCCN5C(=O)[C@H](CC(C)(C)C)NC(=O)[C@@H](NC(C)=O)CSCCC(=O)N5CN6CN(C5)C(=O)CCSC[C@H](NC(=O)[C@H](Cc5ccc(O)cc5)NC(=O)[C@@H]5CCCN5C4=O)C(=O)N[C@@H](Cc4ccccc4)C(=O)N[C@@H](C)C(=O)N[C@@H](CC(=O)O)C(=O)N4CCC[C@H]4C(=O)N[C@@H](Cc4ccc(O)cc4)C(=O)N[C@@H](CCCC)C(=O)N[C@H](C(=O)N[C@@H](C)C(N)=O)CSCCC6=O)nn3)CCOCCC(=O)NCCOCCOCCOCCOCCOCCOCCOCCOCCOCCOCCn3cc(CCC(=O)N[C@H]4CSCCC(=O)N5CN6CN(C5)C(=O)CCSC[C@H](NC(=O)[C@@H](CC(=O)O)NC(=O)[C@H](Cc5cccc7ccccc57)NC(=O)[C@@H]5CCCN5C4=O)C(=O)N[C@@H](CCSC)C(=O)N[C@@H](CCCCNC(=N)N)C(=O)N[C@@H](CC(=O)O)C(=O)N[C@@H](Cc4c[nH]c5ccccc45)C(=O)N[C@@H](CO)C(=O)N[C@@H]([C@@H](C)O)C(=O)N4CCC[C@H]4C(=O)N4C[C@H](O)C[C@H]4C(=O)N[C@@H](Cc4c[nH]c5ccccc45)C(=O)N[C@H](C(N)=O)CSCCC6=O)nn3)nn1)C(=O)N1CCC[C@H]1C(=O)N[C@@H](Cc1ccc(O)cc1)C(=O)N2,rat,2 mg/kg,,0.44 L/kg
Oc1c(Br)cc(Cl)c2cccnc12,Sprague-Dawley rat,2 mg/kg,,21.3 L/kg
CCc1cc(OC)c2nccc(N3CCc4c(cc(Cn5ccnc5)cc4-c4cn(C)nc4C(F)(F)F)C3=O)c2c1,male Sprague-Dawley rat,3 mg/kg,,3.1 L/kg
COc1cc(F)ccc1-c1ncnc(Nc2cccc(CS(N)(=O)=O)c2)n1,male Wistar rat,,,1.4 L/kg
